These results are taken from ChEMBL document CHEMBL4392831, “Discovery of a novel class of potent and selective tetrahydroindazole-based sigma-1 receptor ligands” (Bioorg Med Chem, 2019).

A short description of data set [1]: Stability in mouse liver microsomes assessed as parent compound remaining at 10 uM in presence of NADPH incubated for 60 mins at 37 degC by UPLC/MS analysis. The data set is classed as ADME, Microsome. The following applies: 1 h. Summed up:
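Mouse liver microsomes at 0.4 mg/mL with NADPH cofactor in phosphate buffer (0.5 M), compound at 10 μM, verapamil control. T0 sample quenched at once; others shaken 60 min at 37 °C, then stopped with 2 volumes ice-cold acetonitrile. After centrifugation, parent quantified by UPLC/MS in SRM mode. % remaining = (conc at 60 min / conc at 0 min) ×100. Duplicate runs, mean reported.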

Data set [2] in a line: Thermodynamic solubility in pH 7.4 PBS buffer incubated for 16 hrs by UV-absorption spectroscopy. In kind it is physicochemical. The following applies: pH 7.4, 16 h. A digest of the protocol:
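A standard curve per compound was built from UV absorbance of acetonitrile dilutions (500 to 0.9 μM, DMSO held at 0.5%) made from DMSO stock. For the sample, 1 mg compound in 1 mL PBS pH 7.4 was stirred at 500 rpm for 16 h at room temperature, then equilibrated 30 min and passed through a 0.2 μm filter. Filtrate UV absorbance was read on a plate reader and solubility extrapolated from the curve.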

In data set [3] the target is T1, Sigma non-opioid intracellular receptor 1 (Homo sapiens, UniProt Q99720). Nature of the data set: Displacement of [3H]-(+)-pentazocine from sigma1 receptor (unknown origin) expressed in HEK293 cell membranes after 120 mins by microbeta scintillation counting method. Summed up:
(§1)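 Radioligand binding run by an external screening program; sigma-1 tracer [3H]-pentazocine, sigma-2 tracer [3H]-DTG. Each compound first tested at a single 10 μM concentration. Those giving >50% inhibition were then titrated over a dose range to derive pKi.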

For data set [4], the target named is Sigma intracellular receptor 2 (Homo sapiens, UniProt Q5BJF2). Briefly: Displacement of [3H]-DTG from sigma2 receptor (unknown origin) after 120 mins in presence of sigma1 […] (+)-SKF10047 by microbeta scintillation counting method. Summed up: as §1
Chain of Sigma intracellular receptor 2 (Q5BJF2 whole entry): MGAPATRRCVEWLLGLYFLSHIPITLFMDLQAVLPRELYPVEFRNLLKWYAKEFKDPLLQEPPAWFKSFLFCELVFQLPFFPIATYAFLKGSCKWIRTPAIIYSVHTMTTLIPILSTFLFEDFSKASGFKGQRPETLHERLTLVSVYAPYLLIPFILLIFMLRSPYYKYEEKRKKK
(In general: Loss of bound radioactivity is the signal in a displacement assay; it reports binding, not function.)

The nature of data set [5]: Displacement of [3H]-DTG from sigma2 receptor in guinea pig brain membranes after 120 mins in presence of sigma1 […] (+)-SKF10047 by microbeta scintillation counting method. In kind it is cell membranes, Cavia porcellus.
For data set [6], the target named is T1, Sigma non-opioid intracellular receptor 1. Nature of the data set: Displacement of [3H]-(+)-pentazocine from recombinant human sigma1 receptor expressed in HEK293 cell membranes after 120 mins by microbeta scintillation counting method.
The species named for data set [7] is Homo sapiens. Nature of the data set: Selectivity for sigma1 receptor (unknown origin) over sigma2 receptor (unknown origin).

T1 sequence (Q99720 whole entry): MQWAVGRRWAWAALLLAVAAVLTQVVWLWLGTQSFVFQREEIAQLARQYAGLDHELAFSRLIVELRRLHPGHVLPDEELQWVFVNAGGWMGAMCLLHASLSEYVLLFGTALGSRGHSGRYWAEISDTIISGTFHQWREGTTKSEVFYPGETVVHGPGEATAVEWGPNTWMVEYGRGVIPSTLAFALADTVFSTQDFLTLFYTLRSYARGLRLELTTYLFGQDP

Regarding `O=C(c1c2c(nn1-c1ccccc1)CCC(NCCc1ccc3c(c1)OCO3)C2)N1CCCCC1` (stereo unspecified), the Stability in data set [1] is reported as 24%. In data set [2], this compound returned a Therm solubility of 655 µM. Moreover, the Ki was 63.1 nM in data set [3] and 31.6 nM in data set [4] (read-out: pKi (converted)).

For the compound `O=C(c1nn(-c2ccccc2)c2c1CC(NCCc1ccc(F)cc1)CC2)N1CCCCC1` (stereo unspecified), the Ki in data set [3] is 126 nM; in data set [4] (read-out: pKi (converted)), 100 nM.

`NC(=O)c1ccc(-n2nc3c(c2C(=O)N2CCCCC2)CC(NCCc2ccccc2)CC3)cc1` (stereo unspecified) gave a Ki in data set [3] of 631 nM.

Turning to `c1ccc(OCc2cc(OC[C@@H]3CCCN3)no2)cc1`, the Ki in data set [5] is 1310 nM; in data set [6] it was 4.1 nM.

On to `O=C(c1c2c(nn1-c1ccc(O)cc1)CCC(NCCc1ccccc1)C2)N1CCCCC1` (stereo unspecified), for which the Ki in data set [3] was 316 nM; in data set [4] (read-out: pKi (converted)) it was 251 nM.

Regarding `CCCn1nc(C(=O)N(C)C)c2c1CCC(NCCc1ccc(C(F)(F)F)cc1)C2` (stereo unspecified), the Ki is 2510 nM in data set [3] and 631 nM in data set [4] (read-out: pKi (converted)).

For the compound `CCCn1nc(C(=O)N(C)C)c2c1CCC(NCCc1ccc3c(c1)OCO3)C2` (stereo unspecified), the Ki in data set [3] is 501 nM; in data set [4] (read-out: pKi (converted)) it was 398 nM.

As to `CCCn1nc(C(=O)N2CCCCC2)c2c1CCC(NCCc1ccc(O)cc1)C2` (stereo unspecified), the Ki in data set [4] (read-out: pKi (converted)) is 251 nM.

For the compound `CC(C)=CCN1CC[C@]2(C)c3cc(O)ccc3C[C@H]1[C@H]2C` [(+)-PENTAZOCINE], in data set [5], the Ki came to 1540 nM.

On to `O=C(c1nn(-c2ccccc2)c2c1CC(NCc1ccccc1)CC2)N1CCCCC1` (stereo unspecified), for which the Stability in data set [1] was determined as 0.3%. The same compound returned a Therm solubility in data set [2] of 1570 µM. Also, the Ki was 631 nM in data set [3] and 501 nM in data set [4] (read-out: pKi (converted)).

Consider `O=C(c1c2c(nn1-c1ccc(F)cc1)CCC(NCCc1ccncc1)C2)N1CCCCC1` (stereo unspecified), for which, in data set [1], the Stability is reported as 21%. In addition, the Ki in data set [3] was 100 nM.

In turn, `O=C(c1nn(Cc2ccccc2)c2c1CC(NCc1ccc(F)cc1)CC2)N1CCCCC1` (stereo unspecified) gave a Ki in data set [3] of 251 nM.

As for `O=C(c1nn(-c2ccccc2)c2c1CC(NCCc1cccc(O)c1)CC2)N1CCCCC1` (stereo unspecified), the Ki in data set [3] was 200 nM.

Regarding `O=C(c1c2c(nn1-c1ccccc1)CCC(NCc1ccc(F)cc1)C2)N1CCCCC1` (stereo unspecified), the Stability in data set [1] is listed as 7%. The Therm solubility in data set [2] stood at 508 µM. For the same compound, the Ki in data set [3] was 31.6 nM; in data set [4] (read-out: pKi (converted)) it was 158 nM.

Take `O=C(c1nn(-c2ccccc2)c2c1CC(NCCc1ccc3c(c1)OCO3)CC2)N1CCCCC1` (stereo unspecified): the Ki in data set [3] was 501 nM; in data set [4] (read-out: pKi (converted)) it was 316 nM.

On to `CCCn1nc(C(=O)N(C)C)c2c1CCC(NCc1ccc(F)cc1)C2` (stereo unspecified), for which the Stability in data set [1] is reported as 21%. For the same compound, the Therm solubility in data set [2] came out at 1780 µM. The Ki in data set [4] (read-out: pKi (converted)) is 2000 nM.

In data set [3], `O=C(c1nn(-c2ccccc2)c2c1CC(NCCc1ccc(C(F)(F)F)cc1)CC2)N1CCCCC1` (stereo unspecified) showed a Ki of 316 nM.

`O=C(c1c2c(nn1-c1ccccc1)CCC(NCCc1ccc(C(F)(F)F)cc1)C2)N1CCCCC1` (stereo unspecified) had a Ki in data set [3] of 200 nM.

`O=C(c1c2c(nn1-c1ccc(F)cc1)CCC(NCc1ccc(F)cc1)C2)N1CCCCC1` (stereo unspecified): the Stability in data set [1] is reported as 25%. In data set [2], this compound yielded a Therm solubility of 110 µM. For the same compound, the Selectivity ratio in data set [7] is above 500. In addition, in data set [4] (read-out: Ki), the Ki is above 10000 nM.

For `Cc1nc(-c2ccc(Cl)cc2)nc(OCCCN2CCCCC2)c1Cl`, the Ki was found to be 1420 nM in data set [5] and 1.1 nM in data set [6].

For `O=C(c1c2c(nn1-c1ccccc1)CCC(NCc1ccccc1)C2)N1CCCCC1` (stereo unspecified), the results for the Ki in data set [3] and in data set [4] (read-out: pKi (converted)) were 39.8 nM and 126 nM, respectively.

`Cc1ccccc1NC(=N)Nc1ccccc1C` [DITOLYLGUANIDINE]: in data set [5], the Ki came to 28.4 nM.

With `Clc1ccc(Cn2cc(NCCN3CCOCC3)nn2)cc1Cl`, in data set [5], the Ki is above 10000 nM.
